In ChEMBL document CHEMBL4414568, “Development of Novel Irreversible Pyruvate Kinase M2 Inhibitors” (J Med Chem, 2019):
Active and inactive are the calls of the source. The calls are words filed in the database; no cut-off is given here.

Assays:
LNCaP = experiment: Antiproliferative activity against human LNCAP cells assessed as reduction in cell viability incubated for 24 hrs by MTT assay; type: functional, cell-based
Outline: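 Cells seeded at 3,500 per well in 10% FBS and left overnight, then exposed to test agent or vehicle in 5% FBS for 24 h. MTT added for 1 h, then medium swapped for DMSO and absorbance read at 560 nm. Viability given as percent of vehicle-treated control. Run in triplicate.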

[1] = molecular target: T1, Citrate synthase, mitochondrial (Homo sapiens) (UniProt O75390); experiment: Binding affinity to CS in human PC9 cells incubated for 1 hr by ABPP-SILAC assay; type: cell-based
T1 sequence (whole entry): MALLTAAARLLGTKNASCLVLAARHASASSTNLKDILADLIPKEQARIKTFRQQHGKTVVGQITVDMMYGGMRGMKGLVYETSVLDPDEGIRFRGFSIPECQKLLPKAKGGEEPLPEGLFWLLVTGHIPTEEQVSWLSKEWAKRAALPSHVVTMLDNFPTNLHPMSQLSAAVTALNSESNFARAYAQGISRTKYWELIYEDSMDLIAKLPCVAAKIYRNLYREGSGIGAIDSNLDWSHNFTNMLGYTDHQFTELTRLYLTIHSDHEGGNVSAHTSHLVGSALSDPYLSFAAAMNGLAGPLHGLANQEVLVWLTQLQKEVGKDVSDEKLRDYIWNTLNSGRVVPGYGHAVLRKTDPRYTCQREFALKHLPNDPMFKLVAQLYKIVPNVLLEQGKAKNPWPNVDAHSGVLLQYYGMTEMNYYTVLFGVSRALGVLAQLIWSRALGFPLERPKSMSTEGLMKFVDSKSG
Outline: (§1)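 PC-9 cells passaged at least six times in SILAC DMEM with 10% dialyzed FBS plus 100 µg/mL light or 13C/15N-labeled Arg/Lys. Heavy cells got ABPP probe (1 µM) and light cells DMSO, 1 h at 37 °C. Cells mixed 1:1, sonicated, spun at 100,000g, protein normalized to 1 mg/mL. Click biotin-azide, streptavidin bead pulldown 16 h at 4 °C, SDS-PAGE, on-bead trypsin digestion, LC-MS/MS.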

[2] = molecular target: T2, Phosphoenolpyruvate carboxykinase [GTP], mitochondrial (Homo sapiens) (UniProt Q16822); experiment: Binding affinity to PCKGM in human PC9 cells incubated for 1 hr by ABPP-SILAC assay; type: cell-based; outline: as §1
T2 sequence (whole entry): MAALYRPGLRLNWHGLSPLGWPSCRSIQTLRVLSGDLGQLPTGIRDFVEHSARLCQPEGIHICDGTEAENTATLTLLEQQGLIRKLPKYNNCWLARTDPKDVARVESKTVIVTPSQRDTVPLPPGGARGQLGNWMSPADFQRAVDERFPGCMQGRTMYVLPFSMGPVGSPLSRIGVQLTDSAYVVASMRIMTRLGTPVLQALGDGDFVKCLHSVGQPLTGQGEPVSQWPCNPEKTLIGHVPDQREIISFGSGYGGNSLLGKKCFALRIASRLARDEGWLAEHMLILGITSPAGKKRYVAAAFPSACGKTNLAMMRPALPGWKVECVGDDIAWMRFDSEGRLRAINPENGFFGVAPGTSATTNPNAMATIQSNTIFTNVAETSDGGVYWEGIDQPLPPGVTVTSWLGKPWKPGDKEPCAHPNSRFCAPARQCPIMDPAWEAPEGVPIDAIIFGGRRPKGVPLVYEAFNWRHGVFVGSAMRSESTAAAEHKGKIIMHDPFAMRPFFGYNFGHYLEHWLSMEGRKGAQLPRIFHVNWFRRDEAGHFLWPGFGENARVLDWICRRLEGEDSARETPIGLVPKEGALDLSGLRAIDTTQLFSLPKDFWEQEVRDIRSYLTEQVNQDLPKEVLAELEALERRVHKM

Pyruvate kinase PKM [3] = molecular target: T3, Pyruvate kinase PKM (Homo sapiens, UniProt P14618); experiment: Inhibition of N-(4-(3-(3-(Methylamino)-3-oxopropyl)-5-(4'-(prop-2-yn-1-yloxy)-[1,1'-biphenyl]-4-yl)-1H-pyrazol-1-yl)phenyl)propiolamide binding to PKM2 in human PC9 cells at 1 uM preincubated for 1 hr followed by probe addition and measured after 1 hr by Western blot analysis; type: cell-based
Outline: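 PC-9 cells pretreated with 1 µM compound or DMSO for 1 h, then alkyne probe added at 0.5, 1 or 2 µM for 1 h at 37 °C. Lysates put through Cu-catalysed click with biotin-azide, streptavidin beads 16 h at 4 °C, washes with 0.5% SDS/PBS, 10% SDS-PAGE and PKM2 Western blot.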

PC-9 = experiment: Antitumor activity against human PC9 cells xenografted in athymic nude mouse assessed as reduction in tumor volume at 10 mg/kg, ip administered once daily for 25 days measured post-last dose; type: functional, organism-based
Outline: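 Female nude mice, 6 weeks old, given s.c. 1 × 10^6 PC-9 cells in Matrigel (1:1). From day 7, once-daily i.p. vehicle or 10 mg/kg compound in sterile water with 0.5% methylcellulose and 0.1% Tween-80, n = 8 per group, for 25 days. Tumor volume and body weight followed, tumors weighed at end.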

Mus musculus = experiment: In vivo inhibition of PKM2 in human PC9 cells xenografted in athymic nude mouse assessed as reduction in EGFR expression at 10 mg/kg, ip administered once daily for 25 days measured post-last dose by Western blot analysis; type: functional, organism-based
Outline: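 Tumors from PC-9 xenograft nude mice given 10 mg/kg i.p. daily or vehicle for 25 days (n = 8 per group) were lysed for Western blots of PKM2, EGFR, Stat3 and β-catenin. Bands quantified by ImageJ and normalized to GAPDH.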

Pyruvate kinase PKM [4] = molecular target: T3, Pyruvate kinase PKM; experiment: Binding affinity to recombinant human N-terminal His6-tagged PKM2 expressed in Escherichia coli BL21 (DE3) assessed as Cys326-adduct formation by NanoLC-MS/MS analysis
Outline: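 In-house His-tag PKM2 from E. coli BL21(DE3), purified by Ni-NTA then Superdex 200, treated with compound. Reduced with 30 mM DTT at 37 °C for 1 h, alkylated with 30 mM iodoacetamide for 1 h in the dark, trypsin 1:30 w/w overnight at 37 °C. Digests from 6 experiments pooled, 48 nanoLC-MS/MS runs in data-dependent mode, Orbitrap MS1.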

T3 sequence (P14618 2-531 limits assumed): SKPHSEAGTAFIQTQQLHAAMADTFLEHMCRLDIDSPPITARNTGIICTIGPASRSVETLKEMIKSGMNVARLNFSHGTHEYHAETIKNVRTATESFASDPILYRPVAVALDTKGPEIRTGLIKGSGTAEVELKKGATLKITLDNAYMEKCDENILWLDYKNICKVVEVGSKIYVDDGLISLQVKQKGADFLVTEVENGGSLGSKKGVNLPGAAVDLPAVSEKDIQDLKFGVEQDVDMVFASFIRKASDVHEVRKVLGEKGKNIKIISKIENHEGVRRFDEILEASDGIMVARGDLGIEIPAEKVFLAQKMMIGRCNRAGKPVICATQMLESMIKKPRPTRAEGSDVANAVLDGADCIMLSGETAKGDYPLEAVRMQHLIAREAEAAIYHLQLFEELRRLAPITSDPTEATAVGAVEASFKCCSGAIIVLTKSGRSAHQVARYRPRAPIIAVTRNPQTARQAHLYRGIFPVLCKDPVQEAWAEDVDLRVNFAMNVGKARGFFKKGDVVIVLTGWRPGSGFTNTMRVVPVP

C#CC(=O)Nc1ccc(-n2nc(CCC(=O)NC)cc2-c2ccc(-c3ccc(C(F)(F)F)cc3)cc2)cc1
IC50 (LNCaP): > 2 µM | Activity [1]: Active | Activity [2]: Active | inhibition (Pyruvate kinase PKM [3]): Active | Activity (PC-9): Active | inhibition (Mus musculus): Active | Activity (Pyruvate kinase PKM [4]): Active
